Series [1] concerns Staphylococcus aureus. The series can be described thus: Antibacterial activity against methicillin-resistant Staphylococcus aureus NRS483 assessed as inhibition of visible bacterial growth incubated for 18 to 20 hrs by CLSI method. It counts as functional. The note with it: time 18-20 hrs. The essentials:
(§1)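 CLSI broth microdilution. Strains grown aerobically overnight on tryptic soy agar at 37 °C, adjusted to 0.5 McFarland and diluted in cation-adjusted Mueller–Hinton broth to about 5×10^5 CFU/mL. Compounds and control drugs serially diluted across the plate. Incubated aerobically at 37 °C for 18-20 h. MIC is the lowest concentration with no visible growth.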

The test system of series [2] is Pseudomonas aeruginosa. The series can be described thus: Antibacterial activity against Pseudomonas aeruginosa ATCC 27853 assessed as inhibition of visible bacterial growth at 16 ug/ml incubated for 18 to 20 hrs by CLSI method. It counts as functional, organism-based. The note with it: dose 16.0 µg/ml, time 18-20 hrs. An outline of the steps: as §1
For series [3], the system named is Caco-2. Briefly: Cytotoxicity against human Caco2 cells assessed as reduction in cell viability at 128 ug/ml incubated for 2 hrs by MTS assay. It counts as cell-based. The note with it: caco-2, 2 h, dose 128 µg/ml. (Formazan colour is commonly taken as a measure of viable cells.)
For series [4], the system named is Staphylococcus aureus. Briefly: Antibacterial activity against methicillin-resistant Staphylococcus aureus NRS384 assessed as inhibition of visible bacterial growth incubated for 18 to 20 hrs by CLSI method. The note with it: time 18-20 hrs. It counts as functional. An outline of the steps: as §1
Series [5] is described as follows: Hemolytic activity in human RBC at 128 ug/ml incubated for 60 mins relative to control. It counts as ADME, cell-based, Erythrocyte. The note with it: red blood cells (erythrocytes), dose 128 µg/ml, read-out: Activity. The essentials: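 Single-donor human erythrocytes as a 5% v/v suspension in PBS. Compounds serially diluted in PBS, in triplicate, and incubated with RBCs at 37 °C for 60 min. PBS served as the negative control and Triton-X as the positive control. Samples spun at 4,000 rpm for 5 min and supernatant absorbance read at 540 nm. Percent hemolysis = 100×(sample−negative)/(positive−negative).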

In series [6] the test system is Staphylococcus aureus. Briefly: Antibacterial activity against methicillin-resistant Staphylococcus aureus USA400 infected in mouse J774 cells assessed as log reduction in intracellular growth at 16 ug/ml incubated for 18 to 22 hrs. It counts as functional. The note with it: dose 16 µg/ml; time 18-22 hrs. An outline of the steps: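 J774 murine macrophages grown in DMEM with 10% FBS at 37 °C, 5% CO2. Cells infected with MRSA USA400 at MOI about 10:1 for 1 h, then washed with gentamicin to remove extracellular bacteria. Agents added at 8 or 16 μg/mL in triplicate, with DMSO vehicle control, for 24 h. Cells lysed with 0.1% Triton-X, lysates plated on tryptic soy agar, and CFU counted after 18-22 h at 37 °C. Analysed by two-way ANOVA with Dunnett's test.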

The test system of series [7] is Staphylococcus aureus. Briefly: Antibacterial activity against Staphylococcus aureus ATCC 25923 assessed as inhibition of visible bacterial growth incubated for 18 to 20 hrs by CLSI method. It counts as functional. The note with it: time 18-20 hrs. The essentials:
as §1

The subject of series [8] is Staphylococcus aureus. Briefly: Synergistic antibacterial activity against methicillin-resistant Staphylococcus aureus ATCC 33592 assessed as fractional inhibitory concentration index in presence of daptomycin by checkerboard assay. It counts as functional.
For series [9], the system named is Staphylococcus aureus. The series can be described thus: Antibacterial activity against methicillin-sensitive Staphylococcus aureus NRS 107 assessed as inhibition of visible bacterial growth incubated for 18 to 20 hrs by CLSI method. It counts as functional. The note with it: time 18-20 hrs. The essentials: as §1
The subject of series [10] is Streptococcus pneumoniae. The series can be described thus: Antibacterial activity against […] Streptococcus pneumoniae ATCC 700677 assessed as inhibition of visible bacterial growth incubated for 18 to 20 hrs by CLSI method. It counts as functional. The note with it: time 18-20 hrs. The essentials: as §1

≈ marks a conversion by molar mass, not a printed value. Calls of active or inactive are those of the source. No cut-off for these calls is given here.

Usually MIC stands for the lowest concentration that inhibits growth of the organism. Regarding `O=C(Nc1nnc(-c2cccs2)o1)c1ccc(S(=O)(=O)C(F)(F)F)cc1`, the MIC in [1] came out at 4 µg/mL (≈ 9.92 µM); in [4], 4 µg/mL (≈ 9.92 µM); in [7], 0.5 µg/mL (≈ 1.24 µM); in [9], 4 µg/mL (≈ 9.92 µM); in [10], 1 µg/mL (≈ 2.48 µM). Further, the inhibition entry in series [2] is “inactive”. Moreover, the Activity entry is “Non-Toxic” in [3] and 0.6 log10CFU/ml in series [6]. Also, the hemolysis at 1 h, 128 ug/ml in series [5] was determined as 37%. For the same compound, the “fractional inhibitory concentration index (FICI)” value in series [8] is 0.63.

Values taken from ChEMBL document CHEMBL4715682, “Potent trifluoromethoxy, trifluoromethylsulfonyl, trifluoromethylthio and pentafluorosulfanyl containing (1,3,4-oxadiazol-2-yl)benzamides against drug-resistant Gram-positive bacteria” (RSC Med Chem, 2020).
